Consider 7 compounds from PMC12188530 (RSC Advances, 2025).

The nature of one data set: Cytotoxicity assay. The class given is cell-based. As to conditions: human, HepG2 cells.
Data set [1] relates to S. aureus ATCC 43300 biofilm. As to the kind of experiment: Biofilm growth inhibition assay. It is filed as cell-based, Staphylococcus aureus. The settings on record: at MIC, 24 hours. Summed up: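 S. aureus grown in TSB at 37 °C for 24 h, then diluted 1:100 in TSB with 0.1% glucose. […] Planktonic cells removed, wells PBS-washed, dried 10 min and stained with 0.1% crystal violet (10 min, 25 °C). Stain solubilized in 33% acetic acid (30 min, RT, shaking) and read at A600. Percent inhibition calculated against untreated control, in triplicate with three biological replicates.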

Data set [2] concerns the target T1, S. aureus ATCC 43300 Sortase A (Staphylococcus aureus, UniProt Q2FV99).
T1 sequence (Q2FV99 60-206): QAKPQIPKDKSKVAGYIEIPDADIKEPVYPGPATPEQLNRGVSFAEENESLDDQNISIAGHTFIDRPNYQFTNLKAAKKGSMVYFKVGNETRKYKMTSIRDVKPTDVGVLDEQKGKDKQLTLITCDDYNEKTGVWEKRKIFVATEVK
As to the kind of experiment: Sortase A activity assay by FRET. The class given is biochemical.

Data set [3] has as its system S. aureus ATCC 43300. As to the kind of experiment: MIC and MBC by micro broth dilution. It is filed as cell-based, Staphylococcus aureus.
Data set [4] deals with S. aureus ATCC 43300. As to the kind of experiment: Time-kill kinetics. The class given is cell-based, Staphylococcus aureus. The settings on record: 2 × MIC; for re-growth of the bacteria: after 24 hours; for log reduction in CFU: within 2 to 4 hours. In a few lines: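 Culture grown to OD600 0.5 (5 × 10^8 CFU mL−1), then diluted 1000-fold in CA-MHB. Test compound added at 2 × MIC, with ciprofloxacin (2 × MIC) and untreated controls. Incubated at 37 °C with 200 rpm shaking and sampled at 0, 2, 4, 8, 12 and 24 h. Samples plated on MHA for 24 h at 37 °C, and CFU mL−1 determined. Run in triplicate.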

Another data set deals with T2, Sortase A (Staphylococcus aureus, UniProt Q2FV99).
T2 sequence (Q2FV99 60-206): T1 sequence (Q2FV99 60-206)
Briefly: Fluorescence quenching assay. The class given is binding. The settings on record: compounds 0 to 128 μg mL^−1.

Data set [5] deals with S. aureus ATCC 43300 membrane potential. Briefly: Membrane potential perturbation assay. The class given is cell-based, Staphylococcus aureus. The settings on record: MIC and 2 × MIC. In a few lines: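 Cells pelleted at 2400×g for 10 min and resuspended in PBS at OD600 1.0. DiOC2(3) added to 30 μM final. Cells mixed with test compound at MIC and 2 × MIC. CCCP served as positive control and untreated cells as negative control; n = 3, mean ± SD.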

The subject of data set [6] is S. aureus ATCC 43300 invasion in macrophage (THP1). Briefly: Macrophage invasion assay. The settings on record: THP1, MIC and 2 × MIC. The class given is cell-based, Staphylococcus aureus.
Data set [7] relates to S. aureus ATCC 43300. As to the kind of experiment: Thigh infection in a neutropenic mouse. The class given is in vivo. The settings on record: BALB/C mice, group n = 4, 100 mg kg^−1 oral. Summed up:
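Female BALB/c mice, 6–8 weeks old, n = 4 per group, made neutropenic with cyclophosphamide i.p. (150 mg kg−1 on day −4, 100 mg kg−1 on day −1). Right thigh infected i.m. with 5 × 10^5 CFU per mouse. At 4 h, test compound given orally at 100 mg kg−1, alongside vancomycin 100 mg kg−1 oral and a sunflower oil vehicle group. At 24 h, thighs homogenized in PBS and CFU plated on MHA, in triplicate per mouse.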

Setting [8] is: Staphylococcus aureus, ATCC43300, 18 h.
Setting [9] is: Staphylococcus aureus, ATCC43300, 18 h, S. aureus ATCC 43300, MHB, 37 °C, 18 hours.

≈ marks a conversion by molar mass, not a printed value. Structures can show the parent of a compound that is named as a salt.

Compound `CCOC(=O)C1=C(COCCN)NC(C)=C(C(=O)OC)C1c1ccccc1Cl` (centres unmarked) [Amlodipine besylate] came in with a viability at 24 h, 1 × MIC in the data set “Cytotoxicity assay” of 60%. The biofilm growth inhibition in [1] is recorded as 40%. Testing at 128 µg/mL in data set [2] gave an inhibition of 57%. For the same compound, the MBC with S. aureus ATCC 43300 [3] (setting [8]) came out at 128 µg/mL. For the same compound, in the data set with S. aureus ATCC 43300 [3] (setting [9]), the MIC worked out at 64 µg/mL. In addition, in the data set with S. aureus ATCC 43300 [4], the “log reduction in colony-forming units (CFU) from the initial inoculum” value (“log reduction in colony-forming units” below) was no less than 3 log and the “time within which the bacteria were eliminated” value lay in the range of 4 to 24 h.

Regarding `CN(C)CCCN1c2ccccc2Sc2ccc(Cl)cc21` [Chlorpromazine hydrochloride], the viability at 24 h, 1 × MIC in “Cytotoxicity assay” stood at 28%. Also, the biofilm growth inhibition in data set [1] was found to be 93%. The inhibition at 128 µg/mL in data set [2] was determined as 49%. In addition, the MIC against S. aureus ATCC 43300 [3] (setting [9]) is 32 µg/mL. Also, in the data set on S. aureus ATCC 43300 [4], the “log reduction in colony-forming units” value was no less than 3 log, the “time within which the bacteria were eliminated” value lay in the range of 8 to 12 h and the “re-growth of the bacteria” value is “re-growth of the bacteria was observed after 24 hours”.

In turn, `CN(C)C(=O)C(CCN1CCC(O)(c2ccc(Cl)cc2)CC1)(c1ccccc1)c1ccccc1` [Loperamide hydrochloride] returned a viability at 24 h, 1 × MIC in the data set “Cytotoxicity assay” of 84%. This compound registered a biofilm growth inhibition in [1] of 95%. Further, the “dose-dependent quenching of Sortase A fluorescence intensity” value on Sortase A is listed as “except loperamide hydrochloride”. In addition, the membrane potential disruption result in data set [5] is given as “significant reduction only at 2 × MIC”. Further, the “inhibitory activity against the enzyme (in words)” value in data set [2] (FRET assay) is “except loperamide hydrochloride”. The MIC in the data set with S. aureus ATCC 43300 [3] (S. aureus ATCC 43300, MHB, 37 °C, 18 hours) was 64 µg/mL. This compound had an MBC against S. aureus ATCC 43300 [3] (setting [8]) of 128 µg/mL. Also, the lowest concentration to inhibit growth against S. aureus ATCC 43300 [3] (setting [9]) (MIC) was 32 µg/mL. Besides, in the data set on S. aureus ATCC 43300 [4], the “log reduction in colony-forming units” value was no less than 3 log, the “time within which the bacteria were eliminated” value fell in the range of 8 to 12 h and the “re-growth of the bacteria” value was “re-growth of the bacteria was observed after 24 hours”.

In the case of `c1ccc2c(c1)Sc1ccccc1N2CC1CN2CCC1CC2` (centres unmarked) [Mequitazine], the viability at 24 h, 1 × MIC in “Cytotoxicity assay” came to 30%. Also, the biofilm growth inhibition in data set [1] was 95%. Besides, in data set [2], the inhibition at 128 µg/mL is 64%. Besides, in the data set with S. aureus ATCC 43300 [3] (setting [8]), the MBC stood at 128 µg/mL (≈ 397 µM) and it took 64 µg/mL (≈ 198 µM) to inhibit growth (MIC). Moreover, in the data set on S. aureus ATCC 43300 [4], the “log reduction in colony-forming units” value is no less than 3 log and the “time within which the bacteria were eliminated” value fell in the range of 12 to 24 h.

On to `CN1CCN(CCCN2c3ccccc3Sc3ccc(Cl)cc32)CC1` [Prochlorperazine dimaleate], for which, in the data set “Cytotoxicity assay”, the viability at 24 h, 1 × MIC is 86% and the viability at 24 h, 2 × MIC was roughly 50%. For the same compound, the biofilm growth inhibition in data set [1] turned out to be 67%. For the same compound, the “S. aureus ATCC 43300 invasion of macrophages” value in data set [6] was “successfully reduced MRSA invasion of macrophages at 2 × MIC”. Also, in the data set on S. aureus ATCC 43300 [3] (setting [9]), it took 32 µg/mL to inhibit growth (MIC). Further, the “death during the experiment” value in the data set on S. aureus ATCC 43300 [7] is listed as “One BALB/C died during the experiment”. In the data set on S. aureus ATCC 43300 [4], the “re-growth of the bacteria” value was “re-growth of the bacteria was observed after 24 hours” and the “log reduction in CFU” value is recorded as roughly 2 log.

`O.O=c1c(O)c(-c2ccc(O)c(O)c2)oc2cc(O)cc(O)c12` [Quercetin hydrate]: in data set [2] (concentration 128 μg mL^−1), the “% inhibition” value is given as 73%.

In the data set “Cytotoxicity assay”, `CN(C)CCCN1c2ccccc2Sc2ccc(C(F)(F)F)cc21` [Triflupromazine hydrochloride] yielded a viability at 24 h, 1 × MIC of 63%. The compound also returned a biofilm growth inhibition in data set [1] of 19%. At 128 µg/mL the inhibition in data set [2] was 48%. Further, in the data set on S. aureus ATCC 43300 [3] (setting [9]), the minimum inhibitory concentration (MIC) turned out to be 32 µg/mL. Also, in the data set with S. aureus ATCC 43300 [4], the “re-growth of the bacteria” value is recorded as “re-growth of the bacteria was observed after 24 hours” and the “log reduction in CFU” value is given as roughly 2 log.
